The record followed here is the RNAGym collection of RNA variant scans (doi:10.1126/science.aae0568).

This sample holds only a part of the variants without activity.

Sequences and labels used below:
B1: tRNA (parent)
chain: GUUCCGUUGGCGUAAUGGUAACGCGUCUCCCUCCUAAGGAGAAGACUGCGGGUUCGAGUCCCGUACGGAACG

Variants of B1 are the subject of the data set. In words: yeast fitness relative to wild type (ratio to wild type); higher = fitter; tRNA-Arg(CCU), competitive growth, 37 C, YPD. In short, it runs like this:
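A pool of Saccharomyces cerevisiae strains, each with a tRNA-Arg(CCU) gene variant at the native genomic locus, was competed in YPD at 37°C for 24 hours across six parallel replicates. The variants had been chemically synthesised at a 3% per-site mutation rate over 69 sites, and gene amplicons before and after competition were read by 100-nucleotide paired-end sequencing. Darwinian fitness relative to wild type rested on changes in genotype frequencies. Genotypes required ≥ 100 starting reads, and estimates < 0.5 were set to 0.5.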
Turning to GUUCCGUUGACGUAAAGGUAACGCGUCCCCCUCCUAAGGAGCAGACUGCGGGUUCGAGUCCCGUAUGGAACG [G10A U16A U28C A42C C66U], the yeast fitness was ≤ 0.5. Turning to GUUCCGUUGACGUAAUAGAAACGCGUCUUCCUCCUAAGGAGAAGACUGCGGGUUCGAGUCCCGUAUGGAACG [G10A G17A U19A C29U C66U], the yeast fitness is ≤ 0.5. As to GUUCCGUUGACGUAAUGGUAACGCGUCUCCCUCCUAAGGAGAAGACUGCAAGUUCGAGUCCCGUACGGAACG [G10A G50A G51A], the yeast fitness was ≤ 0.5. For GUUCCGUUGACGUAAUGGUAACGCGUCUCCCUCCUAACGAGAAGACUGCAGGUUCGAGUCCCGUACGGGACG [G10A G38C G50A A69G] the value was ≤ 0.5; for GUUCCGUUGACGAAAUGGUAACGCGUCUCCCUCCUAAGGAGAAGACUGCGGGUUCGAGUCCCGUACCGAACG [G10A U13A G67C], ≤ 0.5. For the variant GUUCCGUUGACGUAAUCGUAACGCGUCUCGCUGCUAAGGAGAAGACUGCGGGUUCGAGUCACGUACGGUACG [G10A G17C C30G C33G C61A A69U], the yeast fitness worked out at 0.581. For GUUCCGUUGACGUAAUGGUAACGCGUCUCCCUCCUAAGGAGAAGACUGCGGGUUCGAGUCCCGUAACGAACG [G10A C66A G67C], the yeast fitness is ≤ 0.5.

For the variant GUUCCGUUGACGUAAUGGUAACGCGUCUCCCUCCUAAGGAGAAGACUGCGAGUUCGAGUCCCGUAUGGAACG [G10A G51A C66U], the yeast fitness is ≤ 0.5.

With GUUCCGUUGACGUAAUGGUAACGCGUCUCCCUCCUAAGGAGAAGACUGCGGGUUCGAGUCCUGUACCGAACG [G10A C62U G67C], the yeast fitness worked out at 0.636. For GUUCCGUUGACGUAAUGGUAACGCGUCUCCCUCCUAAGGAACAGACUGCCGGUUCGAGUCCCGUACGGAGCG [G10A G41A A42C G50C A70G], the yeast fitness was 0.533. The same measure for GUUCCGUUGACAUAAAGAUAACGCGUCUCCCUCCUAAGGAGAAGUCUGCGGGUUCGAGUCCCGUACGGAACG [G10A G12A U16A G18A A45U]: ≤ 0.5; for GUUCCGUUGACGUAAUGGUAACGCGCCUGCUUCCUAAGGAGAAGACUGCGGGUUCGAGUCCCGUACGGAACG [G10A U26C C29G C31U]: ≤ 0.5.

As for GUUCCGUUGACGUAAUGGUAACGCGUCUCCCUCCUAAUGAGAAGACUGCGGGUUCGAGUCCCGUACCGAACG [G10A G38U G67C], the yeast fitness was ≤ 0.5. For the variant GUUCCGUUGACGUAAUGGUAACGCGUCUCCCUCCUAAUGAGAAGACUGCGGGUUCGAGUCCCGUACUGAACG [G10A G38U G67U], the yeast fitness is ≤ 0.5. For GUUCCGUUGACGAAAUGGUAACGCGUCUCUCUCCUAAGGAGAAGACUGCGGGUUGGACUCCCGUACGGAACG [G10A U13A C30U C55G G58C] the value was ≤ 0.5.

Consider GUUCCGUUGACGUAAUAGAAACGCGUCUUCCUCGUAAGGAGAAGACUGCGGGUUCGAGUCCCGUACGGAACG [G10A G17A U19A C29U C34G], for which the yeast fitness is ≤ 0.5.

Consider GUUCCGUUGACGUAAUGGUAACGCGUCUCCCUCCUAAGGAGAAGACUGCGGAUUCGAGUCCCGUACGGAACG [G10A G52A], for which the yeast fitness came to 0.53.

Take GUUCCGUUGACGUAAUGGUAACGCGUCUCCCUCCUAAGGAGAAGACUGCGGCUUCGAGUCCCGUACGGAACG [G10A G52C]: the yeast fitness was 0.528. On to GUUCCGUUGACGUAAUGGUAACGCGUCUCCCUCCUAAGGAAAAGACUGUGGGAUCGAGUCCCGUAGGGAACG [G10A G41A C49U U53A C66G], for which the yeast fitness stood at 0.537. Take GUUCCGUUGACGUAACGGUAACGCGUCUCCCUCCCAAGGUGAAGACUGCGGGUUCGAGUCCCGUACGGAACG [G10A U16C U35C A40U]: the yeast fitness was ≤ 0.5. As to GUUCCGUUGACGUAAUGGUAACGCGUCUCCCUCCUAAGGAGAAGACUGCAGGUUCGAGACACGUACGGAACG [G10A G50A U59A C61A], the yeast fitness was ≤ 0.5. GUUCCGUUGACGUAAUGGUAACGCGUCUCCCUCCUAAGGAGAAGACUGCGGGUUCGAAUCCCGUACGGAACG [G10A G58A]: the yeast fitness was determined as 0.767. As for GUUCCGUUGACGUAAUAGUAACGCGUCUACCUCGUAAGGAGACGACUGCGGGUUCGAGUGCCGUACGGAACG [G10A G17A C29A C34G A43C C60G], the yeast fitness is ≤ 0.5. Take GUUCCGUUGACAUAAUGGUAACGCGUCUCCCUCCUAAGGAGAAGACUGCGGAUUCGAGUCCCGUAUGGAACG [G10A G12A G52A C66U]: the yeast fitness is ≤ 0.5. In the case of GUUCCGUUGACGUAAUGGUAACGCGUCUCCCUCCUAAGGAGAAGACUACGGGUUAGAGUCCCGUACGGAACG [G10A G48A C55A], the yeast fitness is ≤ 0.5. Regarding GUUCCGUUGACGUAAUGGUAACGCUUCUCCCUCCUUAGGAGAGGACUGCGGGUUCGAGUUCCGUACGGAACG [G10A G25U A36U A43G C60U], the yeast fitness is ≤ 0.5.

With GUUCCGUUGACGUAAAGGUAACGCGUCUCCCUCCUAAGGAGAAGACUGCGGGUUCGAGUCCCGUUCGGAACG [G10A U16A A65U], the yeast fitness came out at 0.575. In the case of GUUCCGUUGACGUAAUGGUAACGCGUCUCCCUCCUAAGGAGAAAACUGCGGGUCCGAGUCCCGUACCGAACG [G10A G44A U54C G67C], the yeast fitness is ≤ 0.5. For the variant GUUCCGUUGACGUAAUGGUAACGCGUCUCCCUCCUAAGGAGAAGACUGCGGGUUCGAGUCACGUACGGCCCG [G10A C61A A69C A70C], the yeast fitness was ≤ 0.5.

Regarding GUUCCGUUGACGUAAUGGUAACGCGUCUCCCUCCUAAGGAGAAGACUGCGGGUUCGAGUCCUGUAUGGAACG [G10A C62U C66U], the yeast fitness is 0.617. Regarding GUUCCGUUGACGUAAUGGUAACGCGCCUCCCUCCUGAGGAGAAGACUGCGGGUUCAAGUCCCGUACGGAACG [G10A U26C A36G G56A], the yeast fitness is ≤ 0.5. Regarding GUUCCGUUGACGUAAUAGUAACGCGUCUCCCUCCUAAGGAGAAGACUGCGGGUUCGAGUCAUGUUCGGCACG [G10A G17A C61A C62U A65U A69C], the yeast fitness is ≤ 0.5. As for GUUCCGUUGACGUAAUCGUAACGCGUCUCGCUGCUAAGGAGAAGACUGCGGGUUCGAGUCCCGUACGCAACG [G10A G17C C30G C33G G68C], the yeast fitness is ≤ 0.5. Consider GUUCCGUUGACGUAAUGGUAACGCGUCUCCCUCCUAAGCAGAAGACUGCGGGUUCGAGUCCCGUACGGAGCG [G10A G39C A70G], for which the yeast fitness came to 0.589.

Take GUUCCGUUGACGUAAUGGUAACGCGUCUCCCUCCUAAGGAGAAGACUGCGGGUUCAAGUCCCGUACGGUACG [G10A G56A A69U]: the yeast fitness came to 0.601. On to GUUCCGUUGACGUAAUGGUAACGCGCCUCCCUCCUAAGGAGAAGACUGCGGGUUCGAGUCCCGUACGGAACG [G10A U26C], for which the yeast fitness worked out at 0.736.

Take GUUCCGUUGACGUAAUGGUAACGCGACUCCCUCCUAAGGAGAAGACUGCGGGUUCGAGUCCCGUACGGAACG [G10A U26A]: the yeast fitness amounted to 0.731.
